# Assay results: article PMC10915797 (Molecular Pharmaceutics, 2024)
# Experiments:
# [1] = tested on: U87MG cells; assay: Blocking of tracer cell binding by PD-L1 antibodies; assay type: cell-based, human; conditions: U87MG cells pre-incubated with 50 nM antibody, 4 °C, 30 min, then tracer 30 min
# Procedure, shortened: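 U87MG cells (1 × 10^6 per sample, n = 3) pre-incubated with PBS or 50 nM PD-L1 monoclonal antibody, 4 °C, 30 min, then given 0.1 μCi Al[18F]F-NOTA-PCP1 at 4 °C for 30 min. Washed three times with PBS–0.1% Tween-20. Bound radioactivity gamma-counted and expressed as %ID. Compared with PBS-treated cells by unpaired two-tailed t test.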
# [2] = tested on: U87MG tumors; assay: Micro-PET/CT target engagement of PD-L1 antibodies; assay type: in vivo, BALB/c nude mice; conditions: U87MG model
# Procedure, shortened: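 Female BALB/c nude mice (6–8 weeks, 18.0–23.0 g) carried subcutaneous right-flank U87MG xenografts (6 × 10^6 cells) grown to 100–300 mm3. Atezolizumab given at 0.05–20 mg/kg (n = 3). Imaged 24 or 120 h later: 6.0 ± 0.91 MBq tracer via tail vein, micro-PET/CT at 2 h post-injection under 1.5–2% isoflurane. 3D-OSEM/OP-MAP reconstruction with attenuation correction; manual tumour ROIs; uptake as %ID/cc.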
# [3] = target: recombinant human PD-L1 protein (Homo sapiens, UniProt Q9NZQ7); assay: SPR binding affinity; conditions: read-out: Kd (dissociation rate constant)
# Procedure, shortened: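 SPR on a CM5 chip at 25 °C. Recombinant human PD-L1 immobilised; surface blocked at pH 8.5. Peptide in HEPES-buffered saline (pH 7.2–7.4, 0.005% P20) at seven concentrations, 1.5625–100 nM, injected at 10 μL/min: 120 s association, 360 s dissociation. Regenerated with glycine pH 2.0 for 15 s. Blank-subtracted sensorgrams fitted to give the dissociation rate constant.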
# [4] = target: recombinant murine PD-L1 protein (Mus musculus, UniProt Q9EP73); assay: SPR binding affinity; conditions: read-out: Kd (dissociation rate constant)
# Chain of recombinant murine PD-L1 protein (Q9EP73 19-290): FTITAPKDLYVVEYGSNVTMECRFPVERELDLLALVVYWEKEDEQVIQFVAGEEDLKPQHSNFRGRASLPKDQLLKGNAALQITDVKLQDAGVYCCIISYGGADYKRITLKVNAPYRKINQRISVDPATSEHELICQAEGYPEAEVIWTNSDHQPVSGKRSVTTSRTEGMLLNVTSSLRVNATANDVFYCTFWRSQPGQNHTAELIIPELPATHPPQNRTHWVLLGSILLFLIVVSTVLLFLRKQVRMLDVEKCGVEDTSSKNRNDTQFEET
# Chain of recombinant human PD-L1 protein (Q9NZQ7 19-290): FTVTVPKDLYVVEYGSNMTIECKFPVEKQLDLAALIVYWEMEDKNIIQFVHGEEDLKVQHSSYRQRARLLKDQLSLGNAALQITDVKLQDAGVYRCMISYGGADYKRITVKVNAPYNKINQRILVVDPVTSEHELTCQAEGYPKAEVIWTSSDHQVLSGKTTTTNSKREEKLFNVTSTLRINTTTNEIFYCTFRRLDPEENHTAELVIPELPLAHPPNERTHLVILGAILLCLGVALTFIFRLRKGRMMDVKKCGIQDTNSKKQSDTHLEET
molecule,measurement,setting,value
AtzMab: anti-PD-L1 monoclonal antibody,Al[^18F]F-NOTA-PCP1 cell uptake after antibody treatment,[1],1.26 ± 0.05 %ID
same,tumor Al[^18F]F-NOTA-PCP1 uptake on PET/CT after antibody,"[2]; AtzMab 0.05 mg/kg, at 120h, n = 3 (Figure 6B)",11.64 ± 1.13 %ID/cc
same,tumor Al[^18F]F-NOTA-PCP1 uptake on PET/CT after antibody,"[2]; AtzMab 0.5 mg/kg, at 120h, n = 3 (Figure 6B)",6.17 ± 0.35 %ID/cc
same,tumor Al[^18F]F-NOTA-PCP1 uptake on PET/CT after antibody,"[2]; AtzMab 5 mg/kg, 24 h, n = 3 (Figure 7B)",2.16 ± 0.20 %ID/cc
same,tumor Al[^18F]F-NOTA-PCP1 uptake on PET/CT after antibody,"[2]; AtzMab 5 mg/kg, 120 h, n = 3 (Figure 7B)",6.91 ± 0.18 %ID/cc
same,tumor Al[^18F]F-NOTA-PCP1 uptake on PET/CT after antibody,"[2]; AtzMab 20 mg/kg, 24 h, n = 3 (Figure 7B)",2.19 ± 0.13 %ID/cc
same,tumor Al[^18F]F-NOTA-PCP1 uptake on PET/CT after antibody,"[2]; AtzMab 20 mg/kg, 120 h, n = 3 (Figure 7B)",2.29 ± 0.04 %ID/cc
same,tumor Al[^18F]F-NOTA-PCP1 uptake on PET/CT after antibody,"[2]; AtzMab 20 mg/kg, at 120h, n = 3 (Figure 6B)",2.02 ± 0.14 %ID/cc
DurMab: anti-PD-L1 monoclonal antibody,Al[^18F]F-NOTA-PCP1 cell uptake after antibody treatment,[1],1.34 ± 0.09 %ID
CCCC[C@H]1C(=O)N(C)[C@@H](CCCC)C(=O)N[C@@H](CCCNC(=O)CCOCCOCCOCCNC(=O)CN2CCN(CC(=O)O)CCN(CC(=O)O)CC2)C(=O)N[C@H](C(=O)NCC(N)=O)CSCC(=O)N[C@@H](Cc2ccc(O)cc2)C(=O)N(C)[C@@H](C)C(=O)N[C@@H](CC(N)=O)C(=O)N2CCC[C@H]2C(=O)N[C@@H](Cc2c[nH]cn2)C(=O)N[C@@H](CC(C)C)C(=O)N2C[C@H](O)C[C@H]2C(=O)N[C@@H](Cc2c[nH]c3ccccc23)C(=O)N[C@@H](CO)C(=O)N[C@@H](Cc2cn(C)c3ccccc23)C(=O)N1C [NOTA-PCP1],koff,[3],0.000593 s⁻¹
same,koff,[4],0.52 s⁻¹
AveMab: anti-PD-L1 monoclonal antibody,Al[^18F]F-NOTA-PCP1 cell uptake after antibody treatment,[1],1.40 ± 0.05 %ID
